Experimental data as given in ChEMBL document CHEMBL1137298, “2-triazole-substituted adenosines: a new class of selective A3 adenosine receptor agonists, partial agonists, and antagonists” (J Med Chem, 2006).
pKi: −log10 of the molar value. Calls of active or inactive are those of the source. The rule behind the calls is not given here.

Columns and labels:
[1] = molecular target: T1, Adenosine receptor A2a (Homo sapiens, UniProt P29274); experiment: Inhibition of [3H]CGS21680 binding to human Adenosine A2A receptor expressed in CHO cells at 10 uM; format: cell-based
In short: (§1)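 Membranes from CHO cells stably transfected with human A1AR (radioligand [3H]CCPA) or human A2AAR (radioligand [3H]CGS21680), in Tris-HCl pH 7.4/MgCl2/EDTA buffer with adenosine deaminase. Compound tested at a fixed 10 µM. Result expressed as percent displacement of radioligand, n = 3 unless otherwise noted.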

[2] = molecular target: Adenosine receptor A2b (Homo sapiens) (UniProt P29275); experiment: Activity at human adenosine A2B receptor in CHO cells assessed as stimulation of cAMP production relative to NECA at 10 uM
[3] = molecular target: T2, Adenosine receptor A3 (Homo sapiens, UniProt P0DMS8); experiment: Displacement of [125I]AB-MECA from human Adenosine A3 receptor expressed in CHO cells; format: cell-based
T2 sequence (P0DMS8 whole entry): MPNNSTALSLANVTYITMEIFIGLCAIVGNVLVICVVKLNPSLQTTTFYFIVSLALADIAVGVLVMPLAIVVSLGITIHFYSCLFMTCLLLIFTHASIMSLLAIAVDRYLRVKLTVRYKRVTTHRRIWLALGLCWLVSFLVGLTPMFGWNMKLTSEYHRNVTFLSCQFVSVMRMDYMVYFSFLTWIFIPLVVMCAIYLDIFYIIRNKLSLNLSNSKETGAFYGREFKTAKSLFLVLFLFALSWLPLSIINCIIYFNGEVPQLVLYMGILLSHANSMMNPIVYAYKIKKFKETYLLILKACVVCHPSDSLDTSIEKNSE

[4] = molecular target: T3, Adenosine receptor A1 (Homo sapiens, UniProt P30542); experiment: Displacement of [3H]CCPA from human Adenosine A1 receptor expressed in CHO cells; format: cell-based
T3 sequence (P30542 whole entry): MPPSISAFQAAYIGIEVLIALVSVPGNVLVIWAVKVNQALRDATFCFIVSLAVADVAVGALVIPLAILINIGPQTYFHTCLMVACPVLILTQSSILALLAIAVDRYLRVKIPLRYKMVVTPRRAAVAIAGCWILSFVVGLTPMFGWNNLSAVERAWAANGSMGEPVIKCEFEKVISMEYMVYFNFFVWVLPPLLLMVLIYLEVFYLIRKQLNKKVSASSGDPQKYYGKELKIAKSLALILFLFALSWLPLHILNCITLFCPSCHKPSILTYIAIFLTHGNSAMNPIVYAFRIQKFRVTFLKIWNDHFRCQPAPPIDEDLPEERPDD

[5] = molecular target: T4, Adenosine receptor A3 (Rattus norvegicus, UniProt P28647); experiment: Displacement of [125I]AB-MECA from rat Adenosine A3 receptor expressed in CHO cells; format: cell-based
T4 sequence (P28647 whole entry): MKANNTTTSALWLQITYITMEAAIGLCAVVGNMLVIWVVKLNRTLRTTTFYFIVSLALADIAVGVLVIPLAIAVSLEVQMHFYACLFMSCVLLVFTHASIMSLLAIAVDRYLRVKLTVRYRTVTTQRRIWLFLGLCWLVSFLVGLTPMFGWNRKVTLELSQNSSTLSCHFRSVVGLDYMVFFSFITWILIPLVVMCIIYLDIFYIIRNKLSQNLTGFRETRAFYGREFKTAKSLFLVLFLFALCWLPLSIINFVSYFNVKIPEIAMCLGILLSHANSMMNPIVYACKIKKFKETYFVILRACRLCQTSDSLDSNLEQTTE
In short: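 Membranes from CHO cells expressing rat A3AR, prepared in 50 mM Tris-HCl pH 7.4 with 10 mM MgCl2, 1 mM EDTA and 3 units/mL adenosine deaminase. Incubated with [125I]AB-MECA (0.5 nM final) and increasing compound concentrations for 60 min at 25 °C. Nonspecific binding defined with 10 µM NECA. GF/B filtration, gamma counting, Ki derived.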

[6] = molecular target: Adenosine receptors; A1 & A3 (Homo sapiens) (UniProt P30542+P0DMS8); experiment: Selectivity for human adenosine A3 over human adenosine A1 receptor; format: protein assay
[7] = molecular target: T5, Adenosine receptor A1 (Homo sapiens) (UniProt P30542); experiment: Inhibition of [3H]CCPA binding to human Adenosine A1 receptor expressed in CHO cells at 10 uM; format: cell-based; in short: as §1
T5 sequence (whole entry): T3 sequence (P30542 whole entry)

[8] = molecular target: T1, Adenosine receptor A2a; experiment: Displacement of [3H]CGS-21680 from human Adenosine A2A receptor expressed in CHO cells; format: cell-based

T1 sequence (P29274 whole entry): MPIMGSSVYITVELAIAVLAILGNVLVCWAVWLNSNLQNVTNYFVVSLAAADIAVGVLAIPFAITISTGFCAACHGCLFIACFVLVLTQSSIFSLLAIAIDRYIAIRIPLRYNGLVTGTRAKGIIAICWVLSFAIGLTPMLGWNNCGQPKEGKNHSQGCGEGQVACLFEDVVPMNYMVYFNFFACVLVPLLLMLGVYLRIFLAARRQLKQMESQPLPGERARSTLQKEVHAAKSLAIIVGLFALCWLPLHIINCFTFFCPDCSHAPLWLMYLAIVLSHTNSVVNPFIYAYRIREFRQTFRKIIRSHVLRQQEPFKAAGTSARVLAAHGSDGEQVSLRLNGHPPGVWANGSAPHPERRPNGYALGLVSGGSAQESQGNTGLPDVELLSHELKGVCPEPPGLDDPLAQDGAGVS

Compound | inhibition [1] | Activity [2] | pKi [3] | pKi [4] | pKi [5] | Selectivity ratio [6] | inhibition [7] | pKi [8]
CNc1nc(N=[N+]=[N-])nc2c1ncn2[C@@H]1O[C@H](CO)[C@@H](O)[C@H]1O | 23% | < 50% | – | – | – | – | – | –
CCc1cn(-c2nc(NC)c3ncn([C@@H]4O[C@H](CO)[C@@H](O)[C@H]4O)c3n2)nn1 | 18% | < 50% | 7.86 | 5.53 | – | – | – | –
CNc1nc(-n2cc(CC3CCCC3)nn2)nc2c1ncn2[C@@H]1O[C@H](CO)[C@@H](O)[C@H]1O | 39% | < 50% | 8.89 | 6.47 | 6.51 | 260 | – | –
CCNC(=O)[C@H]1O[C@@H](n2cnc3c(NC)nc(-n4cc(Cc5ccccc5)nn4)nc32)[C@H](O)[C@@H]1O | 33% | 50% | 8.55 | 6.29 | – | – | – | –
CCNC(=O)[C@H]1O[C@@H](n2cnc3c(NC)nc(N=[N+]=[N-])nc32)[C@H](O)[C@@H]1O | 18% | 50% | – | – | – | – | – | –
CNc1nc(-n2cc(Cc3ccccc3)nn2)nc2c1ncn2[C@@H]1O[C@H](CO)[C@@H](O)[C@H]1O | 20% | < 50% | 8.02 | 6.23 | 5.75 | – | – | –
CNc1nc(-n2cc(-c3ccccn3)nn2)nc2c1ncn2[C@@H]1O[C@H](CO)[C@@H](O)[C@H]1O | 40% | inactive | 7.99 | 5.71 | < 5.00 | – | – | –
CCCCc1cn(-c2nc(NC)c3ncn([C@@H]4O[C@H](CO)[C@@H](O)[C@H]4O)c3n2)nn1 | 23% | inactive | 7.93 | – | – | 72 | – | –
CNc1nc(-c2cn(Cc3cccc(OC)c3)nn2)nc2c1ncn2[C@@H]1O[C@H](CO)[C@@H](O)[C@H]1O | 43% | < 50% | 7.06 | 6.02 | – | – | – | –
CNc1nc(-n2ccnn2)nc2c1ncn2[C@@H]1O[C@H](CO)[C@@H](O)[C@H]1O | 13% | – | 7.98 | 6.00 | – | – | – | –
CCNC(=O)[C@H]1O[C@@H](n2cnc3c(NC)nc(-n4cc(CC5CCCC5)nn4)nc32)[C@H](O)[C@@H]1O | 36% | < 50% | 7.94 | 5.90 | – | – | – | –
CNc1nc(-n2cc(CN(C)C)nn2)nc2c1ncn2[C@@H]1O[C@H](CO)[C@@H](O)[C@H]1O | 6% | inactive | 6.93 | 5.42 | < 5.00 | – | – | –
CCCOc1ccc(-c2cn(-c3nc(NC)c4ncn([C@@H]5O[C@H](CO)[C@@H](O)[C@H]5O)c4n3)nn2)cc1 | 14% | < 50% | 7.60 | – | < 5.00 | – | 49% | –
CCCCc1cn(-c2nc(NC)c3ncn([C@@H]4O[C@H](C(=O)NCC)[C@@H](O)[C@H]4O)c3n2)nn1 | 43% | inactive | 8.25 | 6.12 | – | – | – | –
CNc1nc(-n2cc(-c3ccccc3)nn2)nc2c1ncn2[C@@H]1O[C@H](CO)[C@@H](O)[C@H]1O | 5% | inactive | 7.83 | – | – | – | 36% | –
CCNC(=O)[C@H]1O[C@@H](n2cnc3c(NC)nc(-n4cc(-c5ccccn5)nn4)nc32)[C@H](O)[C@@H]1O | 45% | < 50% | 8.74 | 5.79 | – | 910 | – | –
CNc1nc(-n2cc(CCO)nn2)nc2c1ncn2[C@@H]1O[C@H](CO)[C@@H](O)[C@H]1O | 14% | inactive | 7.35 | 5.90 | – | – | – | –
COc1ccc(Cl)cc1CNc1nc(-n2cc(CC3CCCC3)nn2)nc2c1ncn2[C@@H]1O[C@H](CO)[C@@H](O)[C@H]1O | – | – | 7.74 | 6.08 | – | – | – | 5.22
CNc1nc(-c2cn(Cc3cccc(Cl)c3)nn2)nc2c1ncn2[C@@H]1O[C@H](CO)[C@@H](O)[C@H]1O | 39% | < 50% | 7.09 | 6.02 | – | – | – | –
CCNC(=O)[C@H]1O[C@@H](n2cnc3c(NC)nc(-n4ccnn4)nc32)[C@H](O)[C@@H]1O | 18% | inactive | 8.68 | 6.23 | – | – | – | –
CNc1nc(-c2cn(Cc3ccccc3)nn2)nc2c1ncn2[C@@H]1O[C@H](CO)[C@@H](O)[C@H]1O | 21% | < 50% | 7.27 | 6.11 | – | – | – | –
CNc1nc(-n2cc(CC3CCCCC3)nn2)nc2c1ncn2[C@@H]1O[C@H](CO)[C@@H](O)[C@H]1O | 16% | < 50% | 7.67 | 5.84 | – | 67 | – | –
